Measured values as given in ChEMBL document CHEMBL1134834, “Quinoxalinylethylpyridylthioureas (QXPTs) as potent non-nucleoside HIV-1 reverse transcriptase (RT) inhibitors. Further SAR studies and identification of a novel orally bioavailable hydrazine-based antiviral agent” (J Med Chem, 2001).
The source made the active and inactive calls. No cut-off for these calls is given here.

Key:
CEM-SS [1] = assay: Concentration which produces a 50% survival of HIV-1 infected cells relative to uninfected control CEM-SS cells (in vitro anti-HIV activity); type: functional, cell-based; settings: Homo sapiens
Summary of the method: (§1)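 CEM-SS T4 lymphocytes infected with wild-type HIV-1. Protection from virus-induced cell death is scored against an AZT-treated positive control run under identical conditions. […] SI = IC50/EC50.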

Daudi [2] = assay: Cytotoxicity on Daudi Human(DH) cell line (O.D.=0.129+/-0.018); type: functional; settings: read-out: TC50 (the source's name)
C8166 [3] = assay: Antiviral activity alone against HIV-IIIB in C8166 cells; type: functional, cell-based; settings: Homo sapiens
Summary of the method: (§2)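 C8166 CD4+ T-cell line (HTLV-I genome, only tat expressed) acutely infected with lymphocytotropic HIV-1 IIIB. […] Read-out is HIV-p24 antigen in supernatants. AZT positive control was run at the same time. SI = IC50/EC50.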

[4] = target: Human immunodeficiency virus type 1 reverse transcriptase (Human immunodeficiency virus 1, UniProt Q72547, Y181I); assay: Inhibition of HIV-1 Mutant HIV-1 RT enzymes containing the single amino acid substitution Y181I
[5] = target: T1, Human immunodeficiency virus type 1 reverse transcriptase (Human immunodeficiency virus 1, UniProt Q72547); assay: Inhibition of HIV-1 Mutant HIV-1 RT enzymes containing the single amino acid substitution […]
C8166 [6] = assay: Synergistic antiviral activity of AZT (DDI) with the compound, against HIV-IIIB in C8166 cells; type: functional, cell-based; settings: Homo sapiens
Summary of the method: (§3)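 C8166 cells infected with HIV-IIIB and treated with compound combined with AZT (or DDI). Combination index calculated by the Chou-Talalay multiple drug effect analysis under both mutually exclusive and mutually nonexclusive assumptions.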

Mus musculus [7] = species on record: Mus musculus; assay: Cytotoxicity on NSO murine cell line (O.D.=0.125+/-0.015); type: functional; settings: read-out: TC50 (the source's name)
[8] = target: Human immunodeficiency virus type 1 reverse transcriptase (Human immunodeficiency virus 1, UniProt Q72547, K103N); assay: Inhibition of HIV-1 Mutant HIV-1 RT enzymes containing the single amino acid substitution K103N
[9] = test system: Human immunodeficiency virus 1; assay: Concentration which produces a 50% survival of HIV-1 infected cells relative to uninfected control C8166 cells; type: functional, organism-based; settings: Human immunodeficiency virus 1, C8166
NIH3T3 [10] = assay: Cytotoxicity on 3T3 fibroblasts (3T3F) murine cell line (O.D.=0.131+/-0.014); type: functional; settings: Mus musculus, read-out: TC50 (the source's name)
[11] = target: Human immunodeficiency virus type 1 reverse transcriptase (Human immunodeficiency virus 1, UniProt Q72547, V106A); assay: Inhibition of HIV-1 Mutant HIV-1 RT enzymes containing the single amino acid substitution V106A
[12] = Cytotoxicity on normal human lymphocytes(HL) (O.D.=0.114+/-0.01); type: functional; settings: read-out: TC50 (the source's name)
[13] = target: T1, Human immunodeficiency virus type 1 reverse transcriptase; assay: Inhibition of HIV-1 wild-type RT
[14] = target: Human immunodeficiency virus type 1 reverse transcriptase (Human immunodeficiency virus 1, UniProt Q72547, Y188L); assay: Inhibition of HIV-1 Mutant HIV-1 RT enzymes containing the single amino acid substitution Y188L
C8166 [15] = assay: (§4) Concentration which results in 50% survival of uninfected untreated control C8166 cells (cytotoxicity of the compound); type: functional, cell-based; settings: Homo sapiens
Summary of the method: (§5)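 Toxicity in uninfected C8166 cells by MTT reduction to formazan, read spectrophotometrically.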

[16] = (§6) Selectivity index was determined in C8166 cells; type: functional; summary of the method: as §2
CEM-SS [17] = assay: (§7) Concentration which results in 50% survival of uninfected untreated control CEM-SS cells (cytotoxicity of the compound); type: functional, cell-based; settings: Homo sapiens, read-out: IC50 (the source's name)
[18] = Selectivity index was determined in CEM-SS cells; type: functional; summary of the method: as §1
C8166 [19] = assay: Synergistic antiviral activity with AZT (DDI), against HIV-IIIB in C8166 cells; type: functional, cell-based; settings: Homo sapiens; summary of the method: as §3
[20] = test system: Human immunodeficiency virus 1; assay: Inhibition of HIV-1-p24 antigen production in monocyte-macrophages (in vitro anti-HIV-1 activity); type: functional, organism-based
Summary of the method: (§8)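 Macrophages from adherent PBMC (10^6/mL, RPMI-1640 with 20% heat-inactivated FCS), 10^5 per well, >95% pure, infected with monocytotropic HTLV-III Ba-L. Antiviral activity read 14 days after infection. […] SI = IC50/EC50. AZT control run in parallel.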

[21] = test system: Human immunodeficiency virus 1; assay: Inhibition of HIV-1-p24 antigen production in monocyte-macrophages (cytotoxicity of the compound); type: organism-based; summary of the method: as §8
[22] = Selectivity index between IC50 of HIV-1-p24 and EC50 of HIV-1-p24 (IC50/EC50); type: functional; summary of the method: as §8
C8166 [23] = assay: as §6; type: functional, Homo sapiens; summary of the method: as §2
CEM-SS [24] = assay: as §7; type: cell-based; settings: Homo sapiens
[25] = target: Human immunodeficiency virus type 1 protease (Human immunodeficiency virus 1) (UniProt Q72874); assay: Inhibition of HIV-1 Mutant HIV-1 RT enzymes containing the single amino acid substitution K103N; NA means Not active
Summary of the method: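 Template poly(rA)oligo(dT) 10:1 (0.3 µM 3′-OH ends) with 10 µM [3H]-dTTP, 37 °C. TCA-precipitable radioactivity counted. Ki from Lineweaver-Burk and Dixon plots, inhibitor 0.2-5 Ki, triplicate.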

NIH3T3 [26] = assay: Cytotoxicity against 3T3 fibroblasts (3T3F) murine cell line (O.D.=0.131+/-0.014); type: functional; settings: Mus musculus, read-out: TC50 (the source's name)
C8166 [27] = assay: as §4; type: cell-based; settings: Homo sapiens; summary of the method: as §5
Mus musculus [28] = species on record: Mus musculus; assay: Cytotoxicity against NSO murine cell line (O.D.=0.125+/-0.015); type: functional; settings: read-out: TC50 (the source's name)
Daudi [29] = assay: Cytotoxicity against Daudi Human(DH) cell line (O.D.=0.129+/-0.018); type: functional; settings: read-out: TC50 (the source's name)
[30] = Cytotoxicity against normal human lymphocytes(HL) (O.D.=0.114+/-0.01); settings: read-out: TC50 (the source's name)

SMILES | EC50 (CEM-SS [1]) [µM] | CC50 (Daudi [2]) [µM] | Ki [4] [µM] | Ki [5] [µM] | CC50 (Mus musculus [7]) [µM] | Ki [8] [µM] | EC50 [9] [µM] | CC50 (NIH3T3 [10]) [µM] | Ki [11] [µM] | CC50 [12] [µM] | Ki [13] [µM] | Ki [14] [µM] | IC50 (C8166 [15]) [µM] | SI [18] | further results
O=c1c2nccn2c2ccccc2n1CCNC(=S)Nc1ccc(Br)cn1 | 0.013 | 680 | 1.4 | 1 | 680 | 0.24 | 0.32 | 690 | 0.35 | 670 | 0.25 | 5 | 88 | >150 | EC50 (C8166 [3]): 0.588 µM; EC50 (C8166 [6]): 0.066 µM; SI [16]: 275; CC50 (CEM-SS [17]): > 2 µM; EC50 (C8166 [19]): 0.46 µM
O=C(NNc1nc2ccccc2n2cccc12)c1ccccn1 | – | – | – | – | – | – | – | – | – | – | 4 | – | – | – | –
O=c1c2cccn2c2cccc(F)c2n1CC/N=C(\S)Nc1ccc(Br)cn1 | 0.00047 | 1000 | 0.2 | 0.17 | 1000 | 0.16 | 0.025 | 1000 | 0.015 | 960 | 0.009 | 0.2 | 200 | >43 | EC50 (C8166 [3]): 0.025 µM; EC50 (C8166 [6]): 0.003 µM; EC50 [20]: 0.002 µM; IC50 [21]: 17 µM; SI [22]: 8800; SI [16]: 7990; CC50 (CEM-SS [17]): > 0.02 µM; EC50 (C8166 [19]): 0.002 µM
S=C(NCCOc1nc2cc(Cl)ccc2n2cccc12)Nc1ccc(Br)cn1 | – | > 1000 | 0.09 | 0.12 | > 1000 | 0.21 | 0.025 | > 1000 | 0.12 | > 1000 | – | 0.1 | 93 | – | SI (C8166 [23]): 3720
S=C(NNc1nc2ccccc2n2cccc12)Nc1ccc(Br)cn1 | – | – | – | – | – | – | – | – | – | – | 1.9 | – | – | – | –
O=c1c2cccn2c2c(F)cc(F)cc2n1CC/N=C(\S)Nc1ccc(Br)cn1 | 0.085 | – | – | – | – | – | – | – | – | – | – | – | – | >23 | IC50 (CEM-SS [24]): > 2 µM; NA [25]: inactive
O=c1c2cccn2c2c(F)cc(F)cc2n1CCNC(=S)Nc1ccc(Br)cn1 | – | – | 1.6 | 0.1 | – | – | – | – | 0.03 | – | 0.022 | 0.45 | – | – | –
O=c1c2cccn2c2ccccc2n1CCNC(=S)Nc1ccc(Br)cn1 | – | – | 4 | 0.105 | – | 0.1 | 0.38 | – | 0.112 | – | 0.058 | 2.5 | – | – | CC50 (NIH3T3 [26]): 800 µM; IC50 (C8166 [27]): 17 µM; CC50 (Mus musculus [28]): 800 µM; CC50 (Daudi [29]): 800 µM; CC50 [30]: 800 µM
